Measurements as given in ChEMBL document CHEMBL1139955, “C(4)-alkyl substituted furanyl cyclobutenediones as potent, orally bioavailable CXCR2 and CXCR1 receptor antagonists” (Bioorg Med Chem Lett, 2007).

How the values were obtained:
[1] = target: T1, C-X-C chemokine receptor type 2 (Homo sapiens, UniProt P25025); test: Displacement of [125I]IL8 from human CXCR2 expressed in CHO cells by SPA; assay type: cell-based
T1 sequence (P25025 whole entry): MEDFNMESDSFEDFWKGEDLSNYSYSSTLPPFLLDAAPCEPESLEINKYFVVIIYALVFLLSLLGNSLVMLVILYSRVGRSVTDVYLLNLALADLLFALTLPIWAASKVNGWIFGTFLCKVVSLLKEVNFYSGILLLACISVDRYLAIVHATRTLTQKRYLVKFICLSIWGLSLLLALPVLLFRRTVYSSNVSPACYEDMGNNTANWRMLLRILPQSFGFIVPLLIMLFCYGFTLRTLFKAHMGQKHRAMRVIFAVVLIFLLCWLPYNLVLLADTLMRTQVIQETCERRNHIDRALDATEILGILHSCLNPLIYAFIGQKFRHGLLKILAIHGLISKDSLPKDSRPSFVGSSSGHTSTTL

[2] = target: T2, C-X-C chemokine receptor type 1 (Homo sapiens, UniProt P25024); test: Displacement of [125I]IL8 from human CXCR1 expressed in CHO cells by SPA; assay type: cell-based
T2 sequence (P25024 whole entry): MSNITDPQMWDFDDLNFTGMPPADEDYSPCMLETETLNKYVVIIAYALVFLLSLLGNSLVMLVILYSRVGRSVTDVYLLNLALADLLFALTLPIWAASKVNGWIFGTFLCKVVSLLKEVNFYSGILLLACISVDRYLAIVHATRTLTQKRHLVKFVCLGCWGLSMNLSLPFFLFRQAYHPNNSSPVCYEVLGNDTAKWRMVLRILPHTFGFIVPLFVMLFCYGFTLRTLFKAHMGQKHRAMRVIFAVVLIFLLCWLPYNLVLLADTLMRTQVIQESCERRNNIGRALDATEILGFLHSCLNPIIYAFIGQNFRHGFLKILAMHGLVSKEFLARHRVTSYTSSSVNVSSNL

[3] = AUC in rat at 10 mg/kg, po after 6 hrs; assay type: ADME, organism-based; set-up: time < 6 hr, dose 10 mg/kg, route oral; settings: plasma
Neutrophil [4] = test: Inhibition of GROalpha-induced migration of human neutrophils by chemotaxis assay; assay type: functional, cell-based
Outline: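 Human neutrophil migration stimulated with 30 nM Gro-α; IC50 determined.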

Neutrophil [5] = test: Inhibition of IL8-induced migration of human neutrophils by chemotaxis assay; assay type: functional, cell-based
Outline: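 Human neutrophil migration stimulated with 3 nM IL-8; IC50 determined.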

Rattus norvegicus = species: Rattus norvegicus; test: Antiinflammatory activity against rat model of lipopolysaccharide-induced pulmonary inflammation; assay type: functional
Mus musculus = species: Mus musculus; test: Antiinflammatory activity against mouse model of cigarette smoke-induced neutrophilic inflammation; assay type: functional
[6] = Cmax in rat at 10 mg/kg, po after 6 hrs; assay type: ADME, organism-based; set-up: dose 10 mg/kg, route oral; settings: in vivo
[7] = AUC in mouse at 25 mg/kg, po after 7 hrs; assay type: ADME, organism-based; set-up: time < 7 hr, dose 25 mg/kg, route oral; settings: plasma
[8] = Cmax in dog at 2 mg/kg, po after 48 hrs; assay type: ADME, organism-based, Canis lupus familiaris; set-up: dose 2 mg/kg, route oral; settings: in vivo
[9] = Cmax in mouse at 25 mg/kg, po after 7 hrs; assay type: ADME, organism-based; set-up: dose 25 mg/kg, route oral; settings: in vivo
[10] = AUC in monkey at 3 mg/kg, po after 48 hrs; assay type: ADME, organism-based, Macaca mulatta; set-up: time < 48 hr, dose 3 mg/kg, route oral; settings: rhesus monkey, plasma
[11] = Cmax in monkey at 3 mg/kg, po after 48 hrs; assay type: ADME, organism-based, Macaca mulatta; set-up: dose 3 mg/kg, route oral; settings: rhesus monkey, in vivo
[12] = AUC in dog at 2 mg/kg, po after 48 hrs; assay type: ADME, organism-based, Canis lupus familiaris; set-up: time < 48 hr, dose 2 mg/kg, route oral; settings: plasma

| Compound | Ki [1] [nM] | Ki [2] [nM] | other results |
| --- | --- | --- | --- |
| CC[C@@H](Nc1c(Nc2cccc(C(=O)N(C)C)c2O)c(=O)c1=O)c1cc(C(C)(C)C)co1 | 4 | 10 |  |
| CC(C)c1coc([C@H](Nc2c(Nc3cccc(C(=O)N(C)C)c3O)c(=O)c2=O)C(C)C)c1 | 4 | 11 |  |
| CCc1coc([C@@H](CC)Nc2c(Nc3cccc(C(=O)N(C)C)c3O)c(=O)c2=O)c1 | 1 | 7 | AUC at 6 h [3]: 17.4 µM·h |
| CC[C@@H](Nc1c(Nc2cccc(C(=O)N(C)C)c2O)c(=O)c1=O)c1cc(C2CCCCC2)co1 | 4 | 283 |  |
| CC(C)c1coc([C@H](Nc2c(Nc3cccc(C(=O)N(C)C)c3O)c(=O)c2=O)C2CC2)c1 | 3 | 10 |  |
| CC[C@@H](Nc1c(Nc2cccc(C(=O)N(C)C)c2O)c(=O)c1=O)c1cc(C)co1 | 4 | 9 | AUC at 6 h [3]: 32.6 µM·h |
| CC[C@@H](Nc1c(Nc2cccc(C(=O)N(C)C)c2O)c(=O)c1=O)c1cc(C)cs1 | 5 | 24 |  |
| CC[C@@H](Nc1c(Nc2cccc(C(=O)N(C)C)c2O)c(=O)c1=O)c1cc(CCCCN2CCOCC2)co1 | 9 | 14 |  |
| CC[C@@H](Nc1c(Nc2cccc(C(=O)N(C)C)c2O)c(=O)c1=O)c1sccc1C | 10 | 123 |  |
| CCC(C)c1coc([C@@H](CC)Nc2c(Nc3cccc(C(=O)N(C)C)c3O)c(=O)c2=O)c1 (some centres undefined) | 0.6 | 7.6 |  |
| CC[C@@H](Nc1c(Nc2cccc(C(=O)N(C)C)c2O)c(=O)c1=O)c1cc(C(C)C)co1 | 1 | 3 | IC50 [1]: 1.3 nM; IC50 [2]: 7.3 nM; IC50 (Neutrophil [4]): 0.5 nM; IC50 (Neutrophil [5]): 37 nM; ED50 (Rattus norvegicus): 0.9 mg/kg; ED50 (Mus musculus): 1 mg/kg; AUC at 6 h [3]: 5.4 µM·h; Cmax [6]: 3.8 µM; AUC at 7 h [7]: 4.6 µM·h; Cmax [8]: 5.3 µM; Cmax [9]: 4.6 µM; AUC at 48 h [10]: 4.2 µM·h; Cmax [11]: 0.38 µM; AUC at 48 h [12]: 7.1 µM·h |
| CCCCc1coc([C@@H](CC)Nc2c(Nc3cccc(C(=O)N(C)C)c3O)c(=O)c2=O)c1 | 2 | 34 |  |
| CC(C)c1coc([C@H](Nc2c(Nc3cccc(C(=O)N(C)C)c3O)c(=O)c2=O)C(C)(C)C)c1 | 4 | 14 |  |
| CC[C@@H](Nc1c(Nc2cccc(C(=O)N(C)C)c2O)c(=O)c1=O)c1cc(C2CCCC2)co1 | 3 | 53 |  |
| CC(C)c1coc([C@@H](C)Nc2c(Nc3cccc(C(=O)N(C)C)c3O)c(=O)c2=O)c1 | 2 | 50 |  |
| CC(C)c1coc([C@H](Nc2c(Nc3cccc(C(=O)N(C)C)c3O)c(=O)c2=O)C(F)(F)F)c1 | 6 | 16 |  |
| CCC(CC)c1coc([C@@H](CC)Nc2c(Nc3cccc(C(=O)N(C)C)c3O)c(=O)c2=O)c1 | 0.8 | 30 |  |
| CC[C@@H](Nc1c(Nc2cccc(C(=O)N(C)C)c2O)c(=O)c1=O)c1ccc(C)s1 | 5 | 146 |  |
| CCc1ccoc1[C@@H](CC)Nc1c(Nc2cccc(C(=O)N(C)C)c2O)c(=O)c1=O | 25 | 379 |  |
